What was measured:
[1] = molecular target: Mitogen-activated protein kinase 3 (Homo sapiens, UniProt P27361); experiment: Inhibition of ERK1 in human HeLa cells lysate pre incubated for 15 mins followed by ADP acyl phosphate probe addition and measured after 10 mins by LC-MS/MS analysis; assay type: subcellular
[2] = molecular target: Dual specificity protein kinase CLK3 (Homo sapiens, UniProt P49761); experiment: Inhibition of CLK3 in human HeLa cells lysate at 50 uM pre incubated for 15 mins followed by ADP acyl phosphate probe addition and measured after 10 mins by LC-MS/MS analysis relative to control; assay type: subcellular; conditions: time 25.0 min
Chain of Dual specificity protein kinase CLK3 (P49761 whole entry, looked up): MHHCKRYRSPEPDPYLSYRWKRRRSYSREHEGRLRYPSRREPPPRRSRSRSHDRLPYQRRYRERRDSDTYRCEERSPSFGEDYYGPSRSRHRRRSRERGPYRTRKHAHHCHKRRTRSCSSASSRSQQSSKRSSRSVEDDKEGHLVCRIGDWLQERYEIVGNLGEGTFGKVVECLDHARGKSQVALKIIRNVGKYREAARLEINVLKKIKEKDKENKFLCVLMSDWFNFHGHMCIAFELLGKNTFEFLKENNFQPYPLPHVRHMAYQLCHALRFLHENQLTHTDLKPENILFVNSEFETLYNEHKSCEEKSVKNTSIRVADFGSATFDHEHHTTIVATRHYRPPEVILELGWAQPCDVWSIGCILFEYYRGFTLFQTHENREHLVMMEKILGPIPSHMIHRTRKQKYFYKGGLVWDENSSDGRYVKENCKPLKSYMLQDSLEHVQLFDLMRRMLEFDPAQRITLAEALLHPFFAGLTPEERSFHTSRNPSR

[3] = molecular target: Serine/threonine-protein kinase Aurora (Homo sapiens, UniProt Q96GD4+Q9UQB9+O14965); experiment: Inhibition of AURA/AURB/AURC in human HeLa cells lysate pre incubated for 15 mins followed by ATP acyl phosphate probe addition and measured after 10 mins by LC-MS/MS analysis; assay type: subcellular
Method in brief: (§1)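 KiNativ-type profiling in HeLa lysate (5 mg/mL total protein). Lysate preincubated 15 min with inhibitor at 50, 10, 2, 0.8 or 0 μM, then ATP or ADP acylphosphate probe added (5 μM final) for 10 min. Reaction stopped with urea and analysed by targeted MS, using up to four fragment ions per kinase peptide-probe conjugate. % inhibition calculated against untreated lysate. Duplicate reactions.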

[4] = Inhibition of PKD1/2 in human HeLa cells lysate at 10 uM pre incubated for 15 mins followed by ATP acyl phosphate probe addition and measured after 10 mins by LC-MS/MS analysis relative to control; conditions: 25 min, condition cancer
[5] = molecular target: T1, Scaffold protein ILK (Homo sapiens) (UniProt Q13418); experiment: Inhibition of ILK in human HeLa cells lysate at 10 uM pre incubated for 15 mins followed by ATP acyl phosphate probe addition and measured after 10 mins by LC-MS/MS analysis relative to control; assay type: subcellular; conditions: time 25.0 min
T1 sequence (whole entry): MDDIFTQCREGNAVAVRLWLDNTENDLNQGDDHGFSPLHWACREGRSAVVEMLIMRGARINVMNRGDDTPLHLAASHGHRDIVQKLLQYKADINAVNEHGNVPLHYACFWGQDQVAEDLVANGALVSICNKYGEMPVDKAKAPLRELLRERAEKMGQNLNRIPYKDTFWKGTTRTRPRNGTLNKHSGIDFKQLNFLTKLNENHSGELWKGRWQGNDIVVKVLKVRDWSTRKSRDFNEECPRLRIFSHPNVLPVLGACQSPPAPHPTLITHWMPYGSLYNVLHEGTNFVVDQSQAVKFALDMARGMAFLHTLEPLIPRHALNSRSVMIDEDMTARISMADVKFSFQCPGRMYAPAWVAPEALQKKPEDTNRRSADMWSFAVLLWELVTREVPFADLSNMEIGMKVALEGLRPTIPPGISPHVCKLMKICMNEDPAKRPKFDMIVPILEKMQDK

[6] = molecular target: T2, Dual specificity mitogen-activated protein kinase kinase 6 (Homo sapiens) (UniProt P52564); experiment: Inhibition of MAP2K6 in human HeLa cells lysate at 10 uM pre incubated for 15 mins followed by ATP acyl phosphate probe addition and measured after 10 mins by LC-MS/MS analysis relative to control; assay type: subcellular; conditions: time 25.0 min
T2 sequence (whole entry): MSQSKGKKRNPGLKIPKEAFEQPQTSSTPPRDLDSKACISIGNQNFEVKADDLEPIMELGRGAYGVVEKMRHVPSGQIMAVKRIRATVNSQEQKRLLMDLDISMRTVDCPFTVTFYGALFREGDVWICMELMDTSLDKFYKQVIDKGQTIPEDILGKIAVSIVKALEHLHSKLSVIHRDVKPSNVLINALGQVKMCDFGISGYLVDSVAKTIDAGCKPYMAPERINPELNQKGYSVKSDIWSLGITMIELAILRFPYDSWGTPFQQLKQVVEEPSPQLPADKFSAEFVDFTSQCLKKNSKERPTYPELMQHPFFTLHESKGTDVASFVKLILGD

[7] = Inhibition of MST4/YSK1 in human HeLa cells lysate pre incubated for 15 mins followed by ADP acyl phosphate probe addition and measured after 10 mins by LC-MS/MS analysis; assay type: subcellular
[8] = molecular target: Serine-protein kinase ATM (Homo sapiens, UniProt Q13315); experiment: Inhibition of ATM in human HeLa cells lysate at 2 uM pre incubated for 15 mins followed by ADP acyl phosphate probe addition and measured after 10 mins by LC-MS/MS analysis relative to control; assay type: subcellular; conditions: time 25.0 min; method in brief: as §1
[9] = molecular target: Calcium/calmodulin-dependent protein kinase type II subunit gamma (Homo sapiens, UniProt Q13555); experiment: Inhibition of CAMK2g in human HeLa cells lysate at 50 uM pre incubated for 15 mins followed by ADP acyl phosphate probe addition and measured after 10 mins by LC-MS/MS analysis relative to control; assay type: subcellular; conditions: time 25.0 min; method in brief: as §1
Chain of Calcium/calmodulin-dependent protein kinase type II subunit gamma (Q13555 whole entry): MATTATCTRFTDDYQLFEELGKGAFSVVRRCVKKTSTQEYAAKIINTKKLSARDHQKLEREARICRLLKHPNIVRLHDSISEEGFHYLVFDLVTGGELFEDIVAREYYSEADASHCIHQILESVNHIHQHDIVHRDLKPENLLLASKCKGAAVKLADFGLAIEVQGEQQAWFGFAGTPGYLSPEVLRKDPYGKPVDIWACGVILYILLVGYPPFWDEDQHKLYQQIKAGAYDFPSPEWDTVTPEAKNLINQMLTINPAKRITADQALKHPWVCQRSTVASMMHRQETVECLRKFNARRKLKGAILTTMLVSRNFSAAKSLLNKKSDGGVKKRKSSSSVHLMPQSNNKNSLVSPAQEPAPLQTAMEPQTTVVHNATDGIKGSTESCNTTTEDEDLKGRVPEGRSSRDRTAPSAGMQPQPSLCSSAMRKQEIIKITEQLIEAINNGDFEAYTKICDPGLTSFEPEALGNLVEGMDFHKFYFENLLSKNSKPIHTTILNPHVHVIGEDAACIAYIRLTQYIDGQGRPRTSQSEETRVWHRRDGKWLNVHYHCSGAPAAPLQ

[10] = Inhibition of MSK1/2 in human HeLa cells lysate at 50 uM pre incubated for 15 mins followed by ADP acyl phosphate probe addition and measured after 10 mins by LC-MS/MS analysis relative to control; conditions: 25 min, condition cancer
[11] = molecular target: Epidermal growth factor receptor (Homo sapiens, UniProt P00533); experiment: Inhibition of EGFR in human HeLa cells lysate at 2 uM pre incubated for 15 mins followed by ADP acyl phosphate probe addition and measured after 10 mins by LC-MS/MS analysis relative to control; assay type: subcellular; conditions: time 25.0 min
Chain of Epidermal growth factor receptor (P00533 whole entry): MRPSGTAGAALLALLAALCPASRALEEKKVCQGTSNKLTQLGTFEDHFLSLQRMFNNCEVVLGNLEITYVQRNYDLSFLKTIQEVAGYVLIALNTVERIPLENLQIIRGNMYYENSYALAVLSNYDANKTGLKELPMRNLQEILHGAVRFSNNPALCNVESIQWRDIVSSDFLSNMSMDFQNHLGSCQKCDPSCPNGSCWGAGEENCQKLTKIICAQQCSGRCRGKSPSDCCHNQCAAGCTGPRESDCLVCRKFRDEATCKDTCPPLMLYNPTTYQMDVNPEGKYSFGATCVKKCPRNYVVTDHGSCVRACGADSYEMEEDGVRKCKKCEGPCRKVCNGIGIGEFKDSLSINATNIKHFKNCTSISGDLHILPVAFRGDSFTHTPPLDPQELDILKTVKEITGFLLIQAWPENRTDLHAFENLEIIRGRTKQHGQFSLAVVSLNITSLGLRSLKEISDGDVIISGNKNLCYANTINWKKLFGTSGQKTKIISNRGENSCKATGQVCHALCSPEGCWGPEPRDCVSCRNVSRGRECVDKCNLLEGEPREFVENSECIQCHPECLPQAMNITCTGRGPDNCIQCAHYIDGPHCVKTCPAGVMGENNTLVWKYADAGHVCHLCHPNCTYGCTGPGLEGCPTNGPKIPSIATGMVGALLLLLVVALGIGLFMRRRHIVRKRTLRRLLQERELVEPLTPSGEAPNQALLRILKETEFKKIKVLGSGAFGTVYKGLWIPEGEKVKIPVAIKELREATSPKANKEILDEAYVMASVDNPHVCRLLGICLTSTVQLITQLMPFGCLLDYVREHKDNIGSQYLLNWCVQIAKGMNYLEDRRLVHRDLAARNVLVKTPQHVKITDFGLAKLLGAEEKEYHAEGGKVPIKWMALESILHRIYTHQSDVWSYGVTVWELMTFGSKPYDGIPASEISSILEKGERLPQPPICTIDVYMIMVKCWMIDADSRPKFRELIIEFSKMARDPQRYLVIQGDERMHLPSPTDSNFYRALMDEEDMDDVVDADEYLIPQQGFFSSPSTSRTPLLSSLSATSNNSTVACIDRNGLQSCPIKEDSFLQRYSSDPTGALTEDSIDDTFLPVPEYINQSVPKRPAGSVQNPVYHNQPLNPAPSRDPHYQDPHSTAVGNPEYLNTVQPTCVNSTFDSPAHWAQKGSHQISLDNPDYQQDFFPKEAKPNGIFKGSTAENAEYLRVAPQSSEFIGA

[12] = molecular target: STE20-related kinase adapter protein beta (Homo sapiens, UniProt Q9C0K7); experiment: Inhibition of ALS2CR2 in human HeLa cells lysate pre incubated for 15 mins followed by ADP acyl phosphate probe addition and measured after 10 mins by LC-MS/MS analysis; assay type: subcellular
Chain of STE20-related kinase adapter protein beta (Q9C0K7 whole entry, the tested form may be a part): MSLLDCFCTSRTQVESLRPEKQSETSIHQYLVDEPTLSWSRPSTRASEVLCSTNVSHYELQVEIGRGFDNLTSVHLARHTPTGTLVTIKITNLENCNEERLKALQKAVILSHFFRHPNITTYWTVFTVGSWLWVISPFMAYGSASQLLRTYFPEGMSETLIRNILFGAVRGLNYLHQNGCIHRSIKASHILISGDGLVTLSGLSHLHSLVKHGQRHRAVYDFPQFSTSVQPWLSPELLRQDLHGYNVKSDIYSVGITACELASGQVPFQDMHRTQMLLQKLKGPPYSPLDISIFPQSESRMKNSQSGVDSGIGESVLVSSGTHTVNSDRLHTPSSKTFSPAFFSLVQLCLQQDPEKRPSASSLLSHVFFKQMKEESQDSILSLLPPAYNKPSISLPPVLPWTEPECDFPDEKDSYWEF
Method in brief: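 HeLa cell lysates (5 mg/mL total protein) were preincubated with inhibitor at 0, 0.8, 2, 10 or 50 μM for 15 min. ATP or ADP acylphosphate probe was then added (5 μM final) for 10 min, and reactions were stopped with urea. Up to four fragment ions per kinase probe-peptide were quantified by targeted MS. % inhibition was taken relative to untreated lysate. Run in duplicate.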

Chain of Mitogen-activated protein kinase 3 (P27361 whole entry): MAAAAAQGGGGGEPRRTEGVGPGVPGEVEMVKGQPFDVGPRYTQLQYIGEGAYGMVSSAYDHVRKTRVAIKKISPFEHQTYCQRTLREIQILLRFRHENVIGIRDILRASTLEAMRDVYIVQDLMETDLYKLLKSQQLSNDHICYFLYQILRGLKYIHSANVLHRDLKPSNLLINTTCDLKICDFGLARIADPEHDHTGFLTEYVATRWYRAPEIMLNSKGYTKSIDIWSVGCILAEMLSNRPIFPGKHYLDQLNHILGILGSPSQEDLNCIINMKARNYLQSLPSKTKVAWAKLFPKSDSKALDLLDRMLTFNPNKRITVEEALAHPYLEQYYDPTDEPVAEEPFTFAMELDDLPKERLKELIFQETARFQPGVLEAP

Work on `CCOc1cc(N2CCC(O)CC2)ccc1Nc1ncc2c(n1)N(C)c1ccccc1C(=O)N2C` yielded an IC50 [1] greater than 50 µM, an inhibition [2] of 32.6% and an IC50 [3] greater than 50 µM. The inhibition at 10 µM [4] was -23%, the inhibition [5] was 13.3% and the inhibition [6] was -9%. The IC50 [7] was greater than 50 µM, the inhibition [8] was 2.3% and the inhibition [9] was 14.1%. The inhibition at 50 µM [10] was 10%, the inhibition [11] was 12.2% and the IC50 [12] was greater than 50 µM.
